In experiment [1] the test system is Rattus norvegicus. As to the kind of experiment: Percentage blood pressure lowering in spontaneously hypertensive rats within 3 hr of intraperitoneal administration at 50 mg/kg. Type of experiment: functional. In a few lines:
(§1)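 Male Wistar/Kyoto SHR, about 6 months old, 300–400 g, housed four per cage with chow and water ad libitum. Drug given ip as a suspension in saline with 2% Emulphor EL-620. Systolic pressure was measured indirectly, mostly with photoelectric sensors at 25 °C, and earlier by a modified Friedman–Freed method with 30–45 s warming at 32 °C. Reported value: maximum % lowering within 3 h, mean ± SE.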

The subject of experiment [2] is Oryctolagus cuniculus. Nature of the experiment: Minimum effective dose level to give significant blood pressure lowering effect in normotensive rabbits after administering intravenously. The note with it: iv; for minimal effective dose: read-out: MED. The experiment is classed as functional. In a few lines: (§2)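 Conscious rabbits held in a stock. After 30 min, a 30-min control recording was taken, then drug was given into an ear vein and recording continued for 120 min. Mean arterial pressure (electrically damped) and heart rate were averaged at 10-min intervals over 120 min. The dose was adjusted to the minimum giving p < 0.05 lowering; in practice a ≥10 mmHg mean fall was significant. Vehicle: saline with 2% Emulphor EL-620.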

Experiment [3] relates to Oryctolagus cuniculus. As to the kind of experiment: Mean blood pressure lowering in normotensive rabbits over 2 h of intravenous administration at 0.008 mg/kg.
Experiment [4] relates to Oryctolagus cuniculus. Nature of the experiment: Mean blood pressure lowering in normotensive rabbits over 2 hr of intravenous administration at 0.125 mg/kg.
Experiment [5] has as its system Rattus norvegicus. As to the kind of experiment: Percentage blood pressure lowering in spontaneously hypertensive rats within 3 hr of intraperitoneal administration at 0.5 mg/kg. Type of experiment: functional. Put shortly:
as §1

For experiment [6], the system named is Rattus norvegicus. Nature of the experiment: Percentage blood pressure lowering in spontaneously hypertensive rats within 3 hr of intraperitoneal administration at 20 mg/kg. The experiment is classed as functional. In a few lines: as §1
Experiment [7] relates to Rattus norvegicus. Nature of the experiment: Percentage blood pressure lowering in spontaneously hypertensive rats within 3 hr of intraperitoneal administration at 50 mg/kg; Not statistically significant. The experiment is classed as functional. Put shortly: as §1
Experiment [8] concerns Rattus norvegicus. As to the kind of experiment: Percentage blood pressure lowering in spontaneously hypertensive rats within 3 hr of intraperitoneal administration at 5 mg/kg. Type of experiment: functional. In a few lines:
as §1

Experiment [9] concerns Rattus norvegicus. Nature of the experiment: Percentage blood pressure lowering in spontaneously hypertensive rats within 3 hr of intraperitoneal administration at 2 mg/kg. Type of experiment: functional. In a few lines: as §1
Experiment [10] relates to Rattus norvegicus. As to the kind of experiment: Percentage blood pressure lowering in spontaneously hypertensive rats within 3 hr of intraperitoneal administration at 10 mg/kg. The experiment is classed as functional. In a few lines: as §1
Experiment [11] concerns Rattus norvegicus. As to the kind of experiment: Percentage blood pressure lowering in spontaneously hypertensive rats within 3 hr of intraperitoneal administration at 25 mg/kg. Type of experiment: functional. In a few lines:
as §1

In experiment [12] the test system is Rattus norvegicus. Nature of the experiment: Percentage blood pressure lowering in spontaneously hypertensive rats within 3 hr of intraperitoneal administration at 1.0 mg/kg. The experiment is classed as functional. Put shortly:
as §1

For experiment [13], the system named is Rattus norvegicus. As to the kind of experiment: Percentage blood pressure lowering in spontaneously hypertensive rats within 3 hr of intraperitoneal administration at 20 mg/kg; Not statistically significant. Type of experiment: functional. Put shortly: as §1
Experiment [14] deals with Oryctolagus cuniculus. Nature of the experiment: Minimum effective dose level to give significant blood pressure lowering effect in normotensive rabbits after administering intravenously; NA denotes not active at 2.5 mg/kg. Type of experiment: functional, organism-based. More on the design: dose 2.5 mg/kg. Put shortly: as §2

The values below come from ChEMBL document CHEMBL1121468, “Synthesis and blood pressure lowering activity of 3-(substituted-amino)-1,2,4-benzothiadiazine 1-oxide derivatives” (1980).

Activity calls are given as the source filed them. The rule behind the calls is not given here.

For `COc1cc2c(c(OC)c1OC)S(C)(=O)=NC(N1CCN(C(=O)c3ccco3)CC1)=N2.Cl` (configuration not stated), the BP decrease in the experiment on Rattus norvegicus [1] came to 20.6%. The minimal effective dose in the experiment with Oryctolagus cuniculus [2] worked out at 0.04 mg/kg. With `COc1cc2c(cc1OC)S(C)(=O)=NC(N1CCN(C(=O)c3ccco3)CC1)=N2.Cl` (configuration not stated), the BP decrease with Oryctolagus cuniculus [3] was 11.9 mmHg; in the experiment with Oryctolagus cuniculus [4], 24.8 mmHg; in the experiment with Rattus norvegicus [5], 28.8%. Take `COc1cc2c(cc1OC)S(C)(=O)=NC(N1CCN(C(=O)c3ccccc3)CC1)=N2.Cl` (configuration not stated): the BP decrease in the experiment on Rattus norvegicus [1] was 25.5%. Also, in the experiment with Oryctolagus cuniculus [2], the minimal effective dose turned out to be 0.312 mg/kg. For `CCOc1cc2c(cc1OCC)S(C)(=O)=NC(N1CCN(C(=O)c3ccco3)CC1)=N2.Cl` (configuration not stated) the same measures were 16.4% and 2.5 mg/kg. For `COc1cc2c(cc1OC)S(C)(=O)=NC(Nc1ccccc1)=N2.Cl` (configuration not stated) the same measures were 19.9% and 1 mg/kg. As to `COc1cc2c(cc1OC)S(C)(=O)=NC(N1CCC(OC(C)=O)CC1)=N2.Cl` (configuration not stated), in the experiment with Rattus norvegicus [6], the BP decrease amounted to 43%. The minimal effective dose with Oryctolagus cuniculus [2] came out at 0.25 mg/kg. In the case of `CCS1(=O)=NC(N2CCN(C(=O)c3ccco3)CC2)=Nc2cc(OC)c(OC)cc21.Cl` (configuration not stated), the BP decrease with Rattus norvegicus [1] is 18.2%. Besides, the minimal effective dose with Oryctolagus cuniculus [2] came out at 2.5 mg/kg. With `COc1cc2c(cc1OC)S(C)(=O)=NC(N1CCCCC1)=N2.Cl` (configuration not stated), the BP decrease with Rattus norvegicus [7] was determined as 17.1%. In the experiment on Oryctolagus cuniculus [2], the minimal effective dose worked out at 1.25 mg/kg. On to `COc1cc2c(cc1OC)S(C)(=O)=NC(NC(C)C)=N2.Cl` (configuration not stated), for which the BP decrease in the experiment with Rattus norvegicus [1] came out at 17.7%. Further, the minimal effective dose in the experiment on Oryctolagus cuniculus [2] came to 2.5 mg/kg. On to `COc1cc2c(cc1OC)S(C)(=O)=NC(N1CCC(O)CC1)=N2.Cl` (configuration not stated), for which, in the experiment with Rattus norvegicus [8], the BP decrease is 56.9%. Besides, the minimal effective dose with Oryctolagus cuniculus [2] was determined as 0.625 mg/kg. As to `CCN(CC)C1=Nc2cc(OC)c(OC)cc2S(C)(=O)=N1.Cl` (configuration not stated), the BP decrease in the experiment with Rattus norvegicus [9] is recorded as 37.3%. In the experiment with Oryctolagus cuniculus [2], the minimal effective dose was 0.04 mg/kg. Turning to `COc1cc2c(cc1OC)S(C)(=O)=NC(N1CCC(C(O)c3ccccc3)CC1)=N2.Cl` (configuration not stated), the BP decrease in the experiment on Rattus norvegicus [10] turned out to be 40.9%. In the experiment on Oryctolagus cuniculus [2], the minimal effective dose worked out at 0.008 mg/kg. For `COc1cc2c(cc1OC)S(C)(=O)=NC(NCc1ccccc1)=N2.Cl` (configuration not stated), the BP decrease in the experiment on Rattus norvegicus [1] worked out at 28.9%. The minimal effective dose in the experiment with Oryctolagus cuniculus [2] is 1.25 mg/kg.

As to `CNC1=Nc2cc(OC)c(OC)cc2S(C)(=O)=N1.Cl` (configuration not stated), in the experiment on Rattus norvegicus [7], the BP decrease amounted to 11.3%. Also, the minimal effective dose in the experiment with Oryctolagus cuniculus [2] came to 0.16 mg/kg. `COc1cc2nc(N3CCN(C(=O)c4ccco4)CC3)nc(N)c2cc1OC.Cl` [PRAZOSIN HYDROCHLORIDE]: the BP decrease in the experiment on Rattus norvegicus [5] stood at 14.7%. In the experiment with Oryctolagus cuniculus [2], this compound returned an MED of 0.025 mg/kg.

On to `COc1cc2c(cc1OC)S(C)(=O)=NC(N1CCN(C)CC1)=N2.Cl.Cl` (configuration not stated), for which the BP decrease with Rattus norvegicus [1] worked out at 19.7%. The minimal effective dose in the experiment on Oryctolagus cuniculus [2] stood at 5 mg/kg. For `COc1cc2c(cc1OC)S(C)(=O)=NC(N1CCC(C(=O)c3ccccc3)CC1)=N2.Cl` (configuration not stated), the BP decrease in the experiment on Rattus norvegicus [9] is on record as 25.8%. Take `COc1cc2c(cc1OC)S(C)(=O)=NC(N1CCN(Cc3ccccc3)CC1)=N2.Cl.Cl` (configuration not stated): the BP decrease in the experiment on Rattus norvegicus [1] was 32.9%. The minimal effective dose with Oryctolagus cuniculus [2] worked out at 2.5 mg/kg. `COc1cc2c(cc1OC)S(C)(=O)=NC(N1CCC(C#N)(c3ccccc3)CC1)=N2.Cl` (configuration not stated): the BP decrease in the experiment with Rattus norvegicus [7] was 1.6%. Consider `COc1cc2c(cc1OC)S(C)(=O)=NC(N1CCN(c3ccccc3)CC1)=N2.Cl.Cl` (configuration not stated), for which the BP decrease in the experiment on Rattus norvegicus [11] worked out at 30.8%. Also, in the experiment on Oryctolagus cuniculus [2], the minimal effective dose is 0.625 mg/kg. With `COc1cc2c(cc1OC)S(C)(=O)=NC(N1CCN(C(=O)c3nnc(SC)o3)CC1)=N2.Cl` (configuration not stated), the BP decrease in the experiment on Rattus norvegicus [12] is given as 14%. The minimal effective dose in the experiment on Oryctolagus cuniculus [2] was 0.2 mg/kg. As for `COc1cc2c(cc1OC)S(=O)(C(C)C)=NC(N1CCN(C(=O)c3ccco3)CC1)=N2.Cl` (configuration not stated), the BP decrease in the experiment with Rattus norvegicus [1] worked out at 34.3%. Regarding `COc1cc2c(cc1OC)S(C)(=O)=NC(N(C)C)=N2.Cl` (configuration not stated), in the experiment on Rattus norvegicus [1], the BP decrease amounted to 24.8%. In addition, the minimal effective dose in the experiment on Oryctolagus cuniculus [2] was found to be 0.125 mg/kg. Regarding `COc1cc2c(cc1OC)S(=O)(c1ccccc1)=NC(N1CCN(C(=O)c3ccco3)CC1)=N2.Cl` (configuration not stated), in the experiment on Rattus norvegicus [1], the BP decrease amounted to 26.1%. In the experiment with Oryctolagus cuniculus [2], the minimal effective dose amounted to 1.25 mg/kg. Consider `COc1cc2c(cc1OC)S(C)(=O)=NC(N1CCC(n3c(O)nc4ccccc43)CC1)=N2.Cl` (configuration not stated), for which the BP decrease in the experiment on Rattus norvegicus [1] came to 22.5%. In the experiment with Oryctolagus cuniculus [2], the minimal effective dose was found to be 2.5 mg/kg. Turning to `COc1cc2c(cc1OC)S(C)(=O)=NC(N1CCCN(C(=O)c3ccco3)CC1)=N2.Cl` (configuration not stated), the BP decrease in the experiment with Rattus norvegicus [13] is reported as -1%. In addition, the minimal effective dose in the experiment with Oryctolagus cuniculus [2] came to 1.25 mg/kg.

In the case of `COc1cc2c(cc1OC)S(C)(=O)=NC(N1CCC(c3ccccc3)CC1)=N2.Cl` (configuration not stated), the BP decrease with Rattus norvegicus [1] is 30.2%. Besides, the minimal effective dose in the experiment with Oryctolagus cuniculus [2] is 0.16 mg/kg. `COc1cc2c(cc1OC)S(C)(=O)=NC(N1CCC(O)(c3ccccc3)CC1)=N2.Cl` (configuration not stated): the BP decrease in the experiment on Rattus norvegicus [1] stood at 21.4%. As to `CS1(=O)=NC(N2CCN(C(=O)c3ccco3)CC2)=Nc2cc3c(cc21)OCO3.Cl` (configuration not stated), the BP decrease result with Oryctolagus cuniculus [14] was “inactive”. Besides, in the experiment with Rattus norvegicus [1], the BP decrease is 18.2%.

In the case of `COc1cc2c(cc1OC)S(C)(=O)=NC(N1CCNCC1)=N2.Cl.Cl` (configuration not stated), in the experiment with Rattus norvegicus [7], the BP decrease is on record as 9.1%. Also, the minimal effective dose with Oryctolagus cuniculus [2] came to 10 mg/kg.
